TRPN1 ag: activates the zebrafish TRPN1 channel; HEK293 zebrafish TRPN1-YFP, Fluo-8 calcium fluorescence; 100% = response to 87 µM carbachol; activation, % at 3 µM; actives 0.18% (n = 220,000);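 active means activation above its plate's cutoff, the mean activation of test wells on that plate plus 3 SD, cut at about 19% in these data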;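 further: 0% = DMSO alone and 100% = 87 µM carbachol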
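Assay system: Zebrafish TRPN1-YFP in HEK293 cells | Incubation: Dye loading 1 h at 37 °C, then 30 min room temperature | Measured by: Kinetic Fluo-8 fluorescence, ex 470-495, em 515-575 nm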
TRPML3 ag: activates the human TRPML3 channel. Q8TDD5. HEK293 TRPML3-YFP, Fluo-8 calcium fluorescence; 100% = the carbachol control signal. activation, % at 3 µM. actives 0.29% (n = 220,000);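 active means activation above its plate's cutoff, the mean activation of the plate's test wells plus 3 SD, cut at about 12% in these data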;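 further: 0% = DMSO only wells and 100% = carbachol wells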
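system = HEK293 cells stably carrying human TRPML3-YFP | doses = one concentration, 3 µM nominal, 0.3% DMSO | timing = dye loading 1 h 37 °C then 30 min ambient, 125 s read | detection = Fluo-8 calcium dye fluorescence, ex 470-495, em 515-575 nm | benchmarks = high control carbachol 87 µM, low control DMSO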
OX1R antag-1: antagonists of human orexin 1 receptor (OX1R); O43613; OX1R-expressing cells, FRET antagonist read-out; inhibition, % at 6.6 µM; actives 1.8% (n = 330,000); AID 485270; in the data active means inhibition mostly above about 38%, no sharp cut-off; inactive means mostly below about 40%;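 further: 0% = agonist challenge alone and 100% = reference antagonist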
Target sequence (O43613 whole entry, looked up): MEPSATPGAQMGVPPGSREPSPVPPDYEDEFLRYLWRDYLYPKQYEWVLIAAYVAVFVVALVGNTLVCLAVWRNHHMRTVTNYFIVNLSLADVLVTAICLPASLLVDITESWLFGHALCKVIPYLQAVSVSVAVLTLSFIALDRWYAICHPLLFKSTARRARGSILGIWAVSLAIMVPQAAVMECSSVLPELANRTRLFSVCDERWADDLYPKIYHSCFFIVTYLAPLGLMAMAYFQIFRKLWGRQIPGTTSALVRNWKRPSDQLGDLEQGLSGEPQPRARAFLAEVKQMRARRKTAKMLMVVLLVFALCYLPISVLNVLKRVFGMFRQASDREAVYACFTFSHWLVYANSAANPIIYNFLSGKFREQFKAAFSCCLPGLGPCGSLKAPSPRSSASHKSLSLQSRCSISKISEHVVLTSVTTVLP
CHO parental Ca: counter-screen for OX1R antagonists: effect in parental CHO cells; parental CHO-K1, ATP-induced calcium, Fluo-8 fluorescence; inhibition, % at 5.6 µM; actives 0.63% (n = 330,000); AID 463079;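 active means inhibition above that plate's mean sample inhibition plus 3 SD, cut at about 26% in these data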;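 further: 0% = ATP-challenged DMSO wells and 100% = DMSO wells without ATP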
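Assay system: parental CHO cells; Read-out basis: percent inhibition of ATP-evoked calcium rise, normalized to controls; Benchmarks: ATP and no-ATP DMSO wells; Compound dosing: single nominal dose of 5.6 µM per compound; Signal: Fluo-8 calcium dye fluorescence; Also added: ATP as calcium-mobilizing challenge; Repeats: singlicate.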
OX1R antag-2: human HCRTR1 antagonism; CHO/OX1R cells, Fluo-8 calcium fluorescence, orexin A; inhibition, % at 5 µM; actives 0.43% (n = 330,000); AID 434989;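 active means inhibition above its plate's threshold, mean inhibition of all tested compounds on the plate plus 3 SD, cut at about 37% in these data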;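 further: 0% = orexin A challenge wells and 100% = SB-334867-A antagonist wells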
* = called active by the depositor; . = no result given. In the library only some 2.5% were active in any assay of this set; here they are far more common.

SMILES | TRPN1 ag | TRPML3 ag | OX1R antag-1 | CHO parental Ca | OX1R antag-2
O=C(CCc1ccccc1)NC1(Cc2ccccc2)CCN(CCCc2ccccc2)C1=O (centres undefined) | . | . | 6.8 | -28.9 | -11.2
CCCc1cc(=O)[nH]c(SCC(=O)Nc2ccc([N+](=O)[O-])cc2C#N)n1 | 0.9 | 0.7 | 8.7 | -15.8 | -8.1
COc1ccccc1NC(=O)CSc1nnc(-c2ccc(NC(C)=O)cc2)n1C | 1.9 | 0.5 | -2.4 | 5.8 | 4.1
CC(=O)Nc1cccc(C(=O)OCC(=O)NNC(=O)c2ccc([N+](=O)[O-])cc2)c1 | . | . | 52.1* | 1.6 | -5.8
Cc1cc(Nc2cc(Cl)nc(Sc3ccc(NC(=O)C4CC4)cc3)n2)n[nH]1 | . | . | 24.2 | -2.5 | -4.9
CCOc1ccccc1NC(=O)CSc1nnc(-c2ccccc2Cl)n1Cc1ccco1 | -2.3 | -1.1 | 68.8* | -0.8 | -20.4
CCOC(=O)C1CCCN(C(=O)CSCc2ccccc2)C1 (centres undefined) | 0.7 | 0.3 | 9.6 | -22.8 | -17.1
CC1CCCC(NC(=O)COC(=O)c2ccc([N+](=O)[O-])s2)C1C (centres undefined) | . | . | 44.1* | 2.2 | 12.2
COc1ccccc1CCNC(=O)CSc1ccc(-c2cccs2)nn1 | 32.7* | 20.1* | 31.6 | -15.6 | -5.4
CCC(=O)Nc1cc2c3c(c1)CCN3C(=O)CC2 | . | . | 0.0 | 1.1 | -7.2
CCOc1ccc(CCNC(=O)CS(=O)Cc2nc(-c3ccc(OC)cc3)oc2C)cc1OCC (centres undefined) | . | . | 49.7* | -24.4 | 3.4
O=C(Nc1ccc(Br)cn1)C1CCCN1S(=O)(=O)c1ccccc1 (centres undefined) | 1.4 | 1.1 | 49.4* | -23.8 | -1.7
Cc1cc(C(=O)N/N=C/C=C/c2cccc([N+](=O)[O-])c2)n[nH]1 | 1.4 | 0.1 | 20.1 | -3.0 | -1.4
CCOc1ccc(/C=N/n2c(C3CCCCC3)n[nH]c2=S)cc1 | . | . | -9.7 | -8.9 | -21.0
Cc1occc1-c1nnc(-c2cc([N+](=O)[O-])cc([N+](=O)[O-])c2)o1 | 0.3 | 0.3 | 59.1* | -15.8 | -20.2
O=C(NCc1ccc(F)cc1)c1ccc2c(c1)S(=O)(=O)c1ccccc1C2=O | . | . | 26.2 | -22.4 | -31.8
Cc1ccc(C)c(N2CCN(C(=O)CCS(=O)(=O)c3ccc4c(c3)NC(=O)CO4)CC2)c1 | . | . | 23.9 | 56.7* | 65.7*
CC(C)CC(=O)N/C(N)=N/c1nc2ccccc2o1 | 0.6 | 1.6 | 6.9 | -4.1 | -2.2
CC(NC(=O)COC(=O)c1cc([N+](=O)[O-])ccc1N1CCOCC1)c1ccccc1 (centres undefined) | . | . | 50.8* | -22.9 | -30.8
O=C(Nc1cccc(C(F)(F)F)c1)NC1CCN(S(=O)(=O)c2ccc(F)cc2)CC1 | -1.8 | -0.7 | 7.0 | 33.6* | -4.6
O=C(NC1=NCCS1)c1ccc([N+](=O)[O-])cc1Cl | 0.1 | 0.5 | 49.4* | -8.5 | -1.7
CC(C)NS(=O)(=O)c1cccc2nsnc12 | 1.8 | 0.7 | 71.8* | -3.7 | -7.0
COc1ccc(NC(=O)CN(C)C(=O)CCCSc2nc3ccccc3[nH]2)cc1 | . | . | 22.3 | -14.9 | -29.0
COc1ccc(CNC(=O)CSc2nc(SC)ns2)cc1 | . | . | 10.6 | 98.3* | -21.3
COC(=O)c1cn(NC(=O)c2ccc(OC)c(OC)c2)c(=O)c2ccccc12 | -0.7 | -0.1 | 17.9 | -10.4 | -5.6
SMILES | TRPN1 ag | TRPML3 ag | OX1R antag-1 | CHO parental Ca | OX1R antag-2
O=C(Nc1ccc(Cl)cn1)c1ccc2ccccc2n1 | 1.2 | 0.4 | 7.1 | -5.4 | -8.4
O=[N+]([O-])c1ccc(Oc2ccc(Oc3ccc(C(F)(F)F)cn3)cc2)nc1 | -0.8 | 0.2 | 23.1 | -1.9 | -8.3
COc1c(O)cc2c(c1O)C(=O)CC(c1ccccc1)O2 (centres undefined) | 0.5 | 0.2 | . | . | .
CCOCC(=O)N1CCN(c2ccc(F)cc2)CC1 | 0.2 | -0.3 | -0.8 | -5.8 | -17.0
O=C(NN=C1c2ccccc2-c2ccccc21)c1ccccn1 | -0.1 | -0.2 | 75.4* | -31.9 | 85.1*
CC1CCN(CCC(=O)N/N=C/c2ccc([N+](=O)[O-])cc2)CC1 | 0.6 | 0.8 | 44.6* | -7.3 | -25.5
Cn1c(=O)c2cc(NCc3ccccc3)nnc2n(C)c1=O | 2.5 | 0.5 | 48.0* | -9.2 | -17.1
Cc1cccc(NC(=O)c2ccc(Cl)c(S(=O)(=O)N3CCCC3)c2)n1 | . | . | 28.4 | -16.3 | -26.0

Screens: PubChem, The Scripps Research Institute Molecular Screening Center
